Laboratory results published in ChEMBL document CHEMBL4049449, “Discovery of a Novel Class of Survival Motor Neuron 2 Splicing Modifiers for the Treatment of Spinal Muscular Atrophy” (J Med Chem, 2017).
Active and inactive are the calls of the source. The rule behind the calls is not given here.

Assays:
[1] = Total AUC in wild type FVB mouse plasma at 10 mg/kg, po qd for 10 days by LC-MS/MS analysis; format: ADME, organism-based; parameters: dose 10 mg/kg, route oral, time AUCmax
Mus musculus [2] = test: Induction of SMN protein levels in C/C-Allele SMA FVB mouse brain at 3 mg/kg, po qd for 10 days measured 1 hr post last dose by HTRF assay relative to control; format: functional
Procedure, shortened: (§1)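 Adult C/C-allele SMA mice dosed orally once daily for 10 days at 1, 3 or 10 mg/kg. SMN protein in brain and quadriceps was expressed as % increase over vehicle-treated animals.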

Mus musculus [3] = test: Induction of SMN protein levels in C/C-Allele SMA FVB mouse brain at 10 mg/kg, po qd for 10 days measured 1 hr post last dose by HTRF assay relative to control; format: functional; procedure, shortened: as §1
[4] = Total AUC in neonatal wild type FVB mouse plasma at 3 mg/kg, ip qd for 10 days by LC-MS/MS analysis; format: ADME, organism-based; parameters: dose 3 mg/kg, route intraperitoneal, time AUCmax
Procedure, shortened: (§2)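 Plasma AUC determined in a satellite group of neonatal (P10) wild-type mice dosed ip. Free AUC was calculated using the free fraction measured in serum from adult mice.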

Mus musculus [5] = test: Induction of SMN protein levels in neonatal delta7 FVB mouse brain at 0.3 mg/kg, ip qd administered from postnatal day 3 to day 9 measured 1 hr post last dose by HTRF assay relative to control; format: functional
Mus musculus [6] = test: Induction of SMN protein levels in neonatal delta7 FVB mouse brain at 1 mg/kg, ip qd administered from postnatal day 3 to day 9 measured 1 hr post last dose by HTRF assay relative to control; format: functional
Mus musculus [7] = test: Induction of SMN protein levels in neonatal delta7 FVB mouse brain at 3 mg/kg, ip qd administered from postnatal day 3 to day 9 measured 1 hr post last dose by HTRF assay relative to control; format: functional
Homo sapiens [8] = organism: Homo sapiens; test: Modulation of patient derived full length SMN2 pre mRNA splicing assessed as inclusion of exon 7
Homo sapiens [9] = organism: Homo sapiens; test: Modulation of patient derived full length SMN2 pre mRNA splicing assessed as restoration of functional SMN2 to protein level
Mus musculus [10] = test: Induction of SMN protein levels in C/C-Allele SMA FVB mouse brain at 1 mg/kg, po qd for 10 days measured 1 hr post last dose by HTRF assay relative to control; format: functional; procedure, shortened: as §1
Salmonella typhimurium [11] = test: Genotoxicity in Salmonella typhimurium TA1535 in presence of rat liver S9 fraction by Ames test; format: toxicity; settings: salmonella enterica subsp. enterica serovar typhimurium
Procedure, shortened: (§3)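 Ames plate incorporation: strains grown overnight at 37 °C in nutrient broth (TA102 with 0.3 μg/mL tetracycline). Compound at 20–2000 μg/plate in top agar with histidine/biotin, plus rat liver S9 mix (NADP, glucose 6-phosphate, KCl, MgCl2, pH 7.4 phosphate). Vogel–Bonner plates incubated 37 °C, 2 days; colonies counted by image analysis. Positive: dose-dependent ≥2-fold (TA1535, TA98) or ≥1.5-fold (TA97, TA100, TA102) rise over background.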

Salmonella typhimurium [12] = test: Genotoxicity in Salmonella typhimurium TA97 in presence of rat liver S9 fraction by Ames test; format: toxicity; settings: salmonella enterica subsp. enterica serovar typhimurium; procedure, shortened: as §3
Salmonella typhimurium [13] = test: Genotoxicity in Salmonella typhimurium TA98 in presence of rat liver S9 fraction by Ames test; format: toxicity; settings: salmonella enterica subsp. enterica serovar typhimurium; procedure, shortened: as §3
Salmonella typhimurium [14] = test: Genotoxicity in Salmonella typhimurium TA100 in presence of rat liver S9 fraction by Ames test; format: toxicity; settings: salmonella enterica subsp. enterica serovar typhimurium; procedure, shortened: as §3
Salmonella typhimurium [15] = test: Genotoxicity in Salmonella typhimurium TA102 in presence of rat liver S9 fraction by Ames test; format: toxicity; settings: salmonella enterica subsp. enterica serovar typhimurium; procedure, shortened: as §3
P-gp = test: Substrate activity at mouse P-gp assessed as efflux ratio; format: ADME; settings: not told
[16] = Ratio of drug level in wild type FVB mouse brain to plasma at 10 mg/kg, po; format: ADME, organism-based; settings: read-out: BPR
[17] = Fraction unbound in human plasma; format: ADME, cell-free
[18] = Fraction unbound in mouse plasma; format: ADME, cell-free
Mus musculus [19] = test: Unbound AUC in C/C-Allele SMA FVB mouse plasma at 10 mg/kg, po qd for 10 days by LC-MS/MS analysis; format: ADME, organism-based; settings: in vivo, 240 h
Mus musculus [20] = test: Induction of SMN protein levels in C/C-Allele SMA FVB mouse quadriceps muscle at 1 mg/kg, po qd for 10 days measured 1 hrs post last dose by HTRF assay relative to control; format: functional; procedure, shortened: as §1
Mus musculus [21] = test: Induction of SMN protein levels in C/C-Allele SMA FVB mouse quadriceps muscle at 3 mg/kg, po qd for 10 days measured 1 hrs post last dose by HTRF assay relative to control; format: functional; procedure, shortened: as §1
Mus musculus [22] = test: Induction of SMN protein levels in C/C-Allele SMA FVB mouse quadriceps muscle at 10 mg/kg, po qd for 10 days measured 1 hrs post last dose by HTRF assay relative to control; format: functional; procedure, shortened: as §1
Mus musculus [23] = test: Unbound AUC in neonatal […] FVB mouse plasma at 3 mg/kg, ip qd administered from postnatal day 3 to day 9 by LC-MS/MS analysis; format: ADME, organism-based; settings: in vivo; procedure, shortened: as §2
Mus musculus [24] = test: Induction of SMN protein levels in neonatal delta7 FVB mouse quadriceps muscle at 0.3 mg/kg, ip qd administered from postnatal day 3 to day 9 measured 1 hr post last dose by HTRF assay relative to control; format: functional
Mus musculus [25] = test: Induction of SMN protein levels in neonatal delta7 FVB mouse quadriceps muscle at 1 mg/kg, ip qd administered from postnatal day 3 to day 9 measured 1 hr post last dose by HTRF assay relative to control; format: functional
Mus musculus [26] = test: Induction of SMN protein levels in neonatal delta7 FVB mouse quadriceps muscle at 3 mg/kg, ip qd administered from postnatal day 3 to day 9 measured 1 hr post last dose by HTRF assay relative to control; format: functional
Mus musculus [27] = test: Induction of SMN protein levels in C/C-Allele SMA FVB mouse brain administered as po qd for 10 days measured 1 hr post last dose by HTRF assay; format: functional, organism-based; procedure, shortened: as §1
[28] = Substrate activity at human P-gp; format: ADME
Mus musculus [29] = test: Induction of SMN protein levels in C/C-Allele SMA FVB mouse quadriceps muscle administered as po qd for 10 days measured 1 hr post last dose by HTRF assay; format: functional, organism-based; procedure, shortened: as §1
Mus musculus [30] = test: Induction of SMN protein levels in neonatal delta7 FVB mouse quadriceps muscle administered as ip qd from postnatal day 3 to day 9 measured 1 hr post last dose by HTRF assay relative to control; format: functional, organism-based
Mus musculus [31] = test: Induction of SMN protein levels in neonatal delta7 FVB mouse brain administered as ip qd from postnatal day 3 to day 9 measured 1 hr post last dose by HTRF assay relative to control; format: functional, organism-based

Structure (SMILES): CC[C@H]1CN(c2ccc(C(=O)Nc3cn4cc(C)nc4cn3)c(F)c2)CCN1
- AUC at 240 h [1]: 27100 ng·h/mL
- Activity (Mus musculus [2]): 81%
- Activity (Mus musculus [3]): 260%
- AUC at 240 h [4]: 4450 ng·h/mL
- Activity (Mus musculus [5]): 26%
- Activity (Mus musculus [6]): 53%
- Activity (Mus musculus [7]): 100%
- EC1.5 (Homo sapiens [8]): 12 nM
- EC1.5 (Homo sapiens [9]): 246 nM
- Activity (Mus musculus [10]): 22%

Structure (SMILES): Cc1nc2c(F)cc(NC(=O)c3ccc(N4CCNCC4)cc3F)cc2o1
- Activity (Salmonella typhimurium [11]): Non-Toxic
- Activity (Salmonella typhimurium [12]): Non-Toxic
- Activity (Salmonella typhimurium [13]): Non-Toxic
- Activity (Salmonella typhimurium [14]): Non-Toxic
- Activity (Salmonella typhimurium [15]): Non-Toxic
- EC1.5 (Homo sapiens [8]): 39 nM
- EC1.5 (Homo sapiens [9]): 116 nM

Structure (SMILES): Cc1cn2cc(-c3cc4ccc(N5CCN(C)CC5)cc4c(=O)o3)nc2c(C)n1
- Activity (Salmonella typhimurium [11]): Toxic
- Activity (Salmonella typhimurium [12]): Toxic
- Activity (Salmonella typhimurium [13]): Toxic
- Activity (Salmonella typhimurium [14]): Toxic
- Activity (Salmonella typhimurium [15]): Toxic
- EC1.5 (Homo sapiens [8]): 25 nM

Structure (SMILES): Cc1cn2cc(NC(=O)c3ccc(N4CCNCC4)cc3F)cc(F)c2n1
- Activity (Salmonella typhimurium [11]): Toxic
- Activity (Salmonella typhimurium [12]): Toxic
- Activity (Salmonella typhimurium [13]): Toxic
- Activity (Salmonella typhimurium [14]): Toxic
- Activity (Salmonella typhimurium [15]): Toxic
- EC1.5 (Homo sapiens [8]): 11 nM
- EC1.5 (Homo sapiens [9]): 27 nM

Structure (SMILES): Cc1cn2nc(NC(=O)c3ccc(N4CCNC(C)C4)cc3F)nc2c(C)n1 (stereo not given)
- Activity (Salmonella typhimurium [11]): Non-Toxic
- Activity (Salmonella typhimurium [12]): Non-Toxic
- Activity (Salmonella typhimurium [13]): Non-Toxic
- Activity (Salmonella typhimurium [14]): Non-Toxic
- Activity (Salmonella typhimurium [15]): Non-Toxic
- EC1.5 (Homo sapiens [8]): inactive
- EC1.5 (Homo sapiens [9]): inactive

Structure (SMILES): CC[C@@H]1CN(c2ccc(C(=O)Nc3cn4cc(C)nc4cn3)c(F)c2)CCN1
- AUC at 240 h [1]: 19000 ng·h/mL
- Activity (Mus musculus [2]): 45%
- Activity (Mus musculus [3]): 217%
- AUC at 240 h [4]: 3730 ng·h/mL
- Activity (Mus musculus [5]): 0%
- Activity (Mus musculus [6]): 66%
- Activity (Mus musculus [7]): 117%
- EC1.5 (Homo sapiens [8]): 29 nM
- EC1.5 (Homo sapiens [9]): 158 nM
- Activity (Mus musculus [10]): 19%

Structure (SMILES): Cc1cn2cc(NC(=O)c3ccc(N4CCNC(C)C4)cc3F)c(C)cc2n1 (stereo not given)
- Activity (Salmonella typhimurium [11]): Non-Toxic
- Activity (Salmonella typhimurium [12]): Non-Toxic
- Activity (Salmonella typhimurium [13]): Non-Toxic
- Activity (Salmonella typhimurium [14]): Non-Toxic
- Activity (Salmonella typhimurium [15]): Non-Toxic
- EC1.5 (Homo sapiens [8]): 40 nM
- EC1.5 (Homo sapiens [9]): 152 nM

Structure (SMILES): CCN1CCN(c2ccc3cc(-c4cn5cc(C)nc(C)c5n4)c(=O)oc3c2)C[C@@H]1C
- Activity (Salmonella typhimurium [11]): Toxic
- Activity (Salmonella typhimurium [12]): Toxic
- Activity (Salmonella typhimurium [13]): Toxic
- Activity (Salmonella typhimurium [14]): Toxic
- Activity (Salmonella typhimurium [15]): Toxic

Structure (SMILES): Cc1cn2cc(NC(=O)c3ccc(N4CCNC(C)C4)cc3F)nc2c(C)n1 (stereo not given)
- Activity (Salmonella typhimurium [11]): Toxic
- Activity (Salmonella typhimurium [12]): Toxic
- Activity (Salmonella typhimurium [13]): Toxic
- Activity (Salmonella typhimurium [14]): Toxic
- Activity (Salmonella typhimurium [15]): Toxic
- efflux ratio (P-gp): 4.1
- Kp [16]: 3.4
- fraction unbound [17]: 0.186
- fraction unbound [18]: 0.197
- AUC at 240 h [1]: 7900 ng·h/mL
- fAUC (Mus musculus [19]): 1580 ng·h/mL
- Activity (Mus musculus [2]): 24%
- Activity (Mus musculus [3]): 102%
- Activity (Mus musculus [20]): 13%
- Activity (Mus musculus [21]): 54%
- Activity (Mus musculus [22]): 152%
- AUC at 240 h [4]: 3900 ng·h/mL
- fAUC (Mus musculus [23]): 790 ng·h/mL
- Activity (Mus musculus [5]): 24%
- Activity (Mus musculus [6]): 75%
- Activity (Mus musculus [7]): 150%
- Activity (Mus musculus [24]): 14%
- Activity (Mus musculus [25]): 24%
- Activity (Mus musculus [26]): 140%
- Activity (Mus musculus [27]): Dose-dependent effect
- EC1.5 (Homo sapiens [8]): 52 nM
- EC1.5 (Homo sapiens [9]): 98 nM
- Activity [28]: Not Active
- Activity (Mus musculus [10]): 0%
- Activity (Mus musculus [29]): Dose-dependent effect
- Activity (Mus musculus [30]): Dose-dependent effect
- Activity (Mus musculus [31]): Dose-dependent effect

Structure (SMILES): Cc1cn2cc(NC(=O)c3ccc(N4CCNCC4)cc3F)ncc2n1
- Activity (Salmonella typhimurium [11]): Non-Toxic
- Activity (Salmonella typhimurium [12]): Non-Toxic
- Activity (Salmonella typhimurium [13]): Non-Toxic
- Activity (Salmonella typhimurium [14]): Non-Toxic
- Activity (Salmonella typhimurium [15]): Non-Toxic
- EC1.5 (Homo sapiens [8]): 37 nM
- EC1.5 (Homo sapiens [9]): 87 nM

Structure (SMILES): COc1cc(N2CCNC(C)C2)ccc1C(=O)Nc1cn2cc(C)nc2cn1 (stereo not given)
- EC1.5 (Homo sapiens [8]): 58 nM
- EC1.5 (Homo sapiens [9]): 206 nM
